In ChEMBL document CHEMBL3286182, “4-aminoquinolone piperidine amides: noncovalent inhibitors of DprE1 with long residence time and potent antimycobacterial activity” (J Med Chem, 2014):
In brackets after ≈: the same amount, converted by molar mass. Activity calls are given as the source filed them. The rule behind the calls is not given here.

How the values were obtained:
Klebsiella pneumoniae = assay: Antimicrobial activity against Klebsiella pneumoniae ARC1865 at 100 uM; format: functional, organism-based
Outline: (§1)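 Nonmycobacterial panel of Candida albicans, Gram-negative and Gram-positive pathogens.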

Streptococcus pneumoniae = assay: Antimicrobial activity against Streptococcus pneumoniae ARC548 at 100 uM; format: functional, organism-based; outline: as §1
Haemophilus influenzae [1] = assay: Antimicrobial activity against Haemophilus influenzae ARC158 at 100 uM; format: functional, organism-based; outline: as §1
[2] = test system: Mycolicibacterium smegmatis; assay: Antimicrobial activity against Mycobacterium smegmatis mc2155 at 100 uM; format: functional, organism-based; details: str. MC2 155
Pseudomonas aeruginosa [3] = assay: Antimicrobial activity against Pseudomonas aeruginosa ARC545 at 100 uM; format: functional, organism-based; outline: as §1
[4] = test system: Mycolicibacterium smegmatis; assay: Antimicrobial activity against Mycobacterium smegmatis ATCC 607 at 100 uM; format: functional, organism-based
Candida albicans = assay: Antimicrobial activity against Candida albicans ARC527 at 100 uM; format: functional, organism-based; outline: as §1
Haemophilus influenzae [5] = assay: Antimicrobial activity against Haemophilus influenzae ARC446 at 100 uM; format: functional, organism-based; outline: as §1
Pseudomonas aeruginosa [6] = assay: Antimicrobial activity against Pseudomonas aeruginosa ARC546 at 100 uM; format: functional, organism-based; outline: as §1
[7] = Inhibition of Mycobacterium smegmatis recombinant DprE1 using farnesylphosphoryl-beta-D-ribofuranose as substrate assessed as conversion of amplex red to resorufin after 30 mins; set-up: species or system Mycolicibacterium smegmatis
Outline: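 Msm DprE1 (thioredoxin-6His fusion of Msm Rv3790) at 75 nM, preincubated 30 min with 10 μM FAD. Buffer: 50 mM glycylglycine pH 8.5, 200 mM potassium glutamate, 0.002% Brij-35, 2% DMSO, 25 °C. Started with 300 μM farnesylphosphoryl-β-D-ribofuranose, 0.01 mg/mL HRP and 50 μM Amplex Red.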

[8] = test system: Mycobacterium tuberculosis; assay: Antimycobacterial activity against Mycobacterium tuberculosis H37Rv under hypoxic condition after 6 days by resazurin assay; format: functional
Escherichia coli [9] = assay: Antimicrobial activity against Escherichia coli ARC523 at 100 uM; format: functional, organism-based; outline: as §1
[10] = test system: Mycobacterium tuberculosis; assay: Antimycobacterial activity against Mycobacterium tuberculosis H37Rv after 5 days by standard microdilution method; format: functional; details: 120 h
Escherichia coli [11] = assay: Antimicrobial activity against Escherichia coli ARC524 at 100 uM; format: functional, organism-based; outline: as §1
Staphylococcus aureus = assay: Antimicrobial activity against Staphylococcus aureus ARC517 at 100 uM; format: functional, organism-based; outline: as §1

With `Cc1c(C(=O)N2CCC(Nc3cc(=O)[nH]c4ccccc34)CC2)cnn1C` the Activity (Klebsiella pneumoniae) was “inactive”, the Activity (Streptococcus pneumoniae) was “inactive” and the Activity (Haemophilus influenzae [1]) was “inactive”. For the same compound, the Activity [2] was “inactive”, the Activity (Pseudomonas aeruginosa [3]) was “inactive” and the Activity [4] was “inactive”. For the same compound, the Activity (Candida albicans) was “inactive”, the Activity (Haemophilus influenzae [5]) was “inactive” and the Activity (Pseudomonas aeruginosa [6]) was “inactive”. For the same compound, the IC50 [7] was 210 nM, the Activity [8] was “inactive” and the Activity (Escherichia coli [9]) was “inactive”. For the same compound, the MIC [10] was 6.2 µM (≈ 2.27 µg/mL), the Activity (Escherichia coli [11]) was “inactive” and the Activity (Staphylococcus aureus) was “inactive”.
Work on `Cn1ncc(C(=O)N2[C@@H]3CC[C@H]2C[C@@H](Nc2cc(=O)n(C)c4ccc(F)cc24)C3)c1Cl` yielded an IC50 [7] of 12 nM and an MIC [10] of 0.25 µM (≈ 0.111 µg/mL).
In the case of `Cn1ncc(C(=O)N2CCC(Nc3n[nH]c4ccc(F)cc34)CC2)c1Cl`, the IC50 [7] is reported as 113 nM and the MIC [10] is reported as over 100 µM.
In the case of `Cn1ncc(C(=O)N2CC(Nc3cc(=O)[nH]c4ccccc34)C2)c1Cl`, the IC50 [7] is reported as 1800 nM and the MIC [10] is reported as 50 µM (≈ 17.9 µg/mL).
With `CC(C)n1ncc(C(=O)N2CCC(Nc3cc(=O)[nH]c4ccccc34)CC2)c1Cl` the Activity (Klebsiella pneumoniae) was “inactive”, the Activity (Streptococcus pneumoniae) was “inactive” and the Activity (Haemophilus influenzae [1]) was “inactive”. For the same compound, the Activity [2] was “inactive”, the Activity (Pseudomonas aeruginosa [3]) was “inactive” and the Activity [4] was “inactive”. For the same compound, the Activity (Candida albicans) was “inactive”, the Activity (Haemophilus influenzae [5]) was “inactive” and the Activity (Pseudomonas aeruginosa [6]) was “inactive”. The IC50 [7] was 7000 nM, the Activity [8] was “inactive” and the Activity (Escherichia coli [9]) was “inactive”. The MIC [10] was 100 µM (≈ 41.4 µg/mL), the Activity (Escherichia coli [11]) was “inactive” and the Activity (Staphylococcus aureus) was “inactive”.
`C[C@H]1C[C@H](Nc2cc(=O)[nH]c3ccccc23)CCN1C(=O)c1cnn(C)c1Cl` gave an IC50 [7] of 26 nM and an MIC [10] of 12.5 µM (≈ 5 µg/mL).
With `Cn1cc(C(=O)N2CCC(Nc3cc(=O)[nH]c4ccccc34)CC2)cn1` the Activity (Klebsiella pneumoniae) was “inactive”, the Activity (Streptococcus pneumoniae) was “inactive” and the Activity (Haemophilus influenzae [1]) was “inactive”. For the same compound, the Activity [2] was “inactive”, the Activity (Pseudomonas aeruginosa [3]) was “inactive” and the Activity [4] was “inactive”. The Activity (Candida albicans) was “inactive”, the Activity (Haemophilus influenzae [5]) was “inactive” and the Activity (Pseudomonas aeruginosa [6]) was “inactive”. The IC50 [7] was 2200 nM, the Activity [8] was “inactive” and the Activity (Escherichia coli [9]) was “inactive”. For the same compound, the MIC [10] was 140 µM (≈ 49.2 µg/mL), the Activity (Escherichia coli [11]) was “inactive” and the Activity (Staphylococcus aureus) was “inactive”.
For `Cc1onc(C(=O)N2CCC(Nc3cc(=O)[nH]c4ccc(F)cc34)CC2)c1C`, the Activity (Klebsiella pneumoniae) was “inactive”, the Activity (Streptococcus pneumoniae) was “inactive” and the Activity (Haemophilus influenzae [1]) was “inactive”. For the same compound, the Activity [2] was “inactive”, the Activity (Pseudomonas aeruginosa [3]) was “inactive” and the Activity [4] was “inactive”. The Activity (Candida albicans) was “inactive”, the Activity (Haemophilus influenzae [5]) was “inactive” and the Activity (Pseudomonas aeruginosa [6]) was “inactive”. For the same compound, the IC50 [7] was under 6 nM, the Activity [8] was “inactive” and the Activity (Escherichia coli [9]) was “inactive”. For the same compound, the MIC [10] was 6.2 µM (≈ 2.38 µg/mL), the Activity (Escherichia coli [11]) was “inactive” and the Activity (Staphylococcus aureus) was “inactive”.
In the case of `Cn1ncc(C(=O)N2CCC(Nc3cnnc4ccccc34)CC2)c1Cl`, the IC50 [7] is reported as over 10000 nM and the MIC [10] is reported as over 200 µM.
In the case of `Cn1ncc(C(=O)N2CCC(Nc3cc(=O)[nH]c4ccc(F)cc34)CC2)c1C(F)(F)F`, the Activity (Klebsiella pneumoniae) is reported as “inactive”, the Activity (Streptococcus pneumoniae) is reported as “inactive” and the Activity (Haemophilus influenzae [1]) is reported as “inactive”. For the same compound, the Activity [2] was “inactive”, the Activity (Pseudomonas aeruginosa [3]) was “inactive” and the Activity [4] was “inactive”. For the same compound, the Activity (Candida albicans) was “inactive”, the Activity (Haemophilus influenzae [5]) was “inactive” and the Activity (Pseudomonas aeruginosa [6]) was “inactive”. For the same compound, the IC50 [7] was 21 nM, the Activity [8] was “inactive” and the Activity (Escherichia coli [9]) was “inactive”. The MIC [10] was 6.2 µM (≈ 2.71 µg/mL), the Activity (Escherichia coli [11]) was “inactive” and the Activity (Staphylococcus aureus) was “inactive”.
In the case of `Cc1c(C(=O)N2CCC(Nc3cc(=O)[nH]c4ccc(F)cc34)CC2)nnn1C`, the Activity (Klebsiella pneumoniae) is reported as “inactive”, the Activity (Streptococcus pneumoniae) is reported as “inactive” and the Activity (Haemophilus influenzae [1]) is reported as “inactive”. The Activity [2] was “inactive”, the Activity (Pseudomonas aeruginosa [3]) was “inactive” and the Activity [4] was “inactive”. The Activity (Candida albicans) was “inactive”, the Activity (Haemophilus influenzae [5]) was “inactive” and the Activity (Pseudomonas aeruginosa [6]) was “inactive”. For the same compound, the IC50 [7] was 11 nM, the Activity [8] was “inactive” and the Activity (Escherichia coli [9]) was “inactive”. The MIC [10] was 3.5 µM (≈ 1.35 µg/mL), the Activity (Escherichia coli [11]) was “inactive” and the Activity (Staphylococcus aureus) was “inactive”.
For `Cn1ncc(C(=O)N2CCC(Nc3cc(=O)[nH]c4cc(F)ccc34)CC2)c1Cl`, the Activity (Klebsiella pneumoniae) was “inactive”, the Activity (Streptococcus pneumoniae) was “inactive” and the Activity (Haemophilus influenzae [1]) was “inactive”. For the same compound, the Activity [2] was “inactive”, the Activity (Pseudomonas aeruginosa [3]) was “inactive” and the Activity [4] was “inactive”. The Activity (Candida albicans) was “inactive”, the Activity (Haemophilus influenzae [5]) was “inactive” and the Activity (Pseudomonas aeruginosa [6]) was “inactive”. The IC50 [7] was 7 nM, the Activity [8] was “inactive” and the Activity (Escherichia coli [9]) was “inactive”. The MIC [10] was 3.1 µM (≈ 1.25 µg/mL), the Activity (Escherichia coli [11]) was “inactive” and the Activity (Staphylococcus aureus) was “inactive”.
With `CN(c1cc(=O)[nH]c2ccccc12)C1CCN(C(=O)c2cnn(C)c2Cl)CC1` the Activity (Klebsiella pneumoniae) was “inactive”, the Activity (Streptococcus pneumoniae) was “inactive” and the Activity (Haemophilus influenzae [1]) was “inactive”. For the same compound, the Activity [2] was “inactive”, the Activity (Pseudomonas aeruginosa [3]) was “inactive” and the Activity [4] was “inactive”. For the same compound, the Activity (Candida albicans) was “inactive”, the Activity (Haemophilus influenzae [5]) was “inactive” and the Activity (Pseudomonas aeruginosa [6]) was “inactive”. For the same compound, the IC50 [7] was 18000 nM, the Activity [8] was “inactive” and the Activity (Escherichia coli [9]) was “inactive”. The MIC [10] was over 250 µM, the Activity (Escherichia coli [11]) was “inactive” and the Activity (Staphylococcus aureus) was “inactive”.
Compound `Cn1ncc(C(=O)N2[C@@H]3CC[C@H]2C[C@H](Nc2cc(=O)[nH]c4ccc(F)cc24)C3)c1Cl` has an IC50 [7] of 43000 nM and an MIC [10] of over 200 µM.
In the case of `Cn1ncc(C(=O)N2CCC(Nc3cc(=O)n(C)c4cc(F)c(F)cc34)CC2)c1Cl`, the Activity (Klebsiella pneumoniae) is reported as “inactive”, the Activity (Streptococcus pneumoniae) is reported as “inactive” and the Activity (Haemophilus influenzae [1]) is reported as “inactive”. For the same compound, the Activity [2] was “inactive”, the Activity (Pseudomonas aeruginosa [3]) was “inactive” and the Activity [4] was “inactive”. For the same compound, the Activity (Candida albicans) was “inactive”, the Activity (Haemophilus influenzae [5]) was “inactive” and the Activity (Pseudomonas aeruginosa [6]) was “inactive”. For the same compound, the IC50 [7] was 20 nM, the Activity [8] was “inactive” and the Activity (Escherichia coli [9]) was “inactive”. For the same compound, the MIC [10] was 3.1 µM (≈ 1.35 µg/mL), the Activity (Escherichia coli [11]) was “inactive” and the Activity (Staphylococcus aureus) was “inactive”.
In the case of `C[C@H]1C[C@@H](Nc2cc(=O)[nH]c3ccccc23)CCN1C(=O)c1cnn(C)c1Cl`, the IC50 [7] is reported as over 10000 nM and the MIC [10] is reported as over 200 µM.
`Cn1ncc(C(=O)N2CCC(Nc3cc(-c4ccccc4)[nH]c(=O)c3)CC2)c1Cl` showed an IC50 [7] of 3000 nM and an MIC [10] of 50 µM (≈ 20.6 µg/mL).
For `COc1cc(NC2CCN(C(=O)c3cnn(C)c3Cl)CC2)c2ccccc2n1`, the IC50 [7] was 78000 nM and the MIC [10] was over 200 µM.
Work on `Cc1onc(C(=O)N2[C@@H]3CC[C@H]2C[C@@H](Nc2cc(=O)[nH]c4cc(F)c(F)cc24)C3)c1C` yielded an IC50 [7] of 7 nM and an MIC [10] of 0.06 µM (≈ 0.0257 µg/mL).
With `Cn1ncc(C(=O)N2[C@@H]3CC[C@H]2C[C@@H](Nc2cc(=O)[nH]c4cc(F)c(F)cc24)C3)c1Cl` the IC50 [7] was 9 nM and the MIC [10] was 0.06 µM (≈ 0.0269 µg/mL).
Work on `Cn1ncc(C(=O)N2[C@@H]3CC[C@H]2C[C@@H](Nc2cc(-c4ccccc4)[nH]c(=O)c2)C3)c1Cl` yielded an IC50 [7] of 53 nM and an MIC [10] of 1.6 µM (≈ 0.701 µg/mL).
Work on `Cn1ncc(C(=O)N2[C@@H]3CC[C@H]2C[C@@H](Nc2cc(=O)n(C)c4cc(F)c(F)cc24)C3)c1Cl` yielded an IC50 [7] of 8 nM and an MIC [10] of 0.12 µM (≈ 0.0554 µg/mL).
Work on `Cn1ncc(C(=O)N2CCC(Nc3cc(=O)[nH]c4ccccc34)C2)c1Cl` (stereo not drawn) yielded an IC50 [7] of 4700 nM and an MIC [10] of over 200 µM.
